Assay results from ChEMBL document CHEMBL1140117, “Structure-activity relationship studies for the peptide portion of the bladder epithelial cell antiproliferative factor from interstitial cystitis patients” (2008).
Active and inactive are the calls of the source. Starred links: 1 amine or outer side, 2 acyl side, 3 side chain; linkers in the order of their positions; H or OH if unused. Positions of bridges follow the written chain, without caps; N, C: chain ends. Non-standard residues stand in square brackets, D forms with d. Residues, ends and D or L forms follow the SMILES beside them. *: point of attachment. X3 = CC(=O)N[C@H]1[C@@H](O[C@H](C)[C@H](NO[*:2])C(=O)[*:1])O[C@H](CO)[C@H](O)[C@@H]1O[C@@H]1O[C@H](CO)[C@H](O)[C@H](O)[C@H]1O; X1 = CC(=O)N[C@@H]1[C@@H](O[C@@H]2O[C@H](CO)[C@H](O)[C@H](O)[C@H]2O)[C@@H](O)[C@@H](CO)O[C@@H]1*; NMeA = CN[C@@H](C)C(=O)O

Tested on: not listed separately
Assay: Antiproliferative activity against human bladder epithelial cells assessed as inhibition of [3H]thymidine incorporation after 48 hrs relative to as-APF
Assay type: functional, Epithelial cell
Design: scale not given: the % may be the effect or the level left
Procedure, shortened: (§1)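 Primary normal human bladder epithelial cells, explanted from cystoscopy biopsies, plated at 1.5 × 10⁴ cells/well in MEM with 10% heat-inactivated FBS. Congeners dissolved in acetonitrile/water (1:1), added in serum-free MEM in 10-fold dilutions up to the 25 µM assay cutoff. Incubated 48 h at 37 °C, 5% CO₂. ³H-thymidine uptake counted on filters. Activity expressed relative to the standard control run on each plate. Triplicates, at least two runs, ANOVA.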

SMILES	Activity
CC(=O)N[C@H]1[C@@H](OC[C@H](N)C(=O)N[C@@H](CC(C)C)C(=O)N2CCC[C@H]2C(=O)N[C@@H](C)C(=O)N[C@@H](C)C(=O)N[C@H](C(=O)N[C@H](C(=O)N[C@H](C(=O)N[C@@H](C)C(=O)O)C(C)C)C(C)C)C(C)C)O[C@H](CO)[C@H](O)[C@@H]1O[C@@H]1O[C@H](CO)[C@H](O)[C@H](O)[C@H]1O (H-S(X1)LPAAVVVA-OH)	1%
CC(=O)N[C@H]1[C@@H](O[C@H](C)[C@H](N)C(=O)N[C@H](C(=O)N2CCC[C@H]2C(=O)N[C@@H](C)C(=O)N[C@@H](CO)C(=O)N[C@H](C(=O)N[C@H](C(=O)N[C@H](C(=O)N[C@@H](CO)C(=O)O)C(C)C)C(C)C)C(C)C)C(C)C)O[C@H](CO)[C@H](O)[C@@H]1O[C@@H]1O[C@H](CO)[C@H](O)[C@H](O)[C@H]1O (H-T(X1)VPASVVVS-OH)	0.2%
CC(=O)N[C@H]1[C@@H](O[C@H](C)[C@H](N)C(=O)N[C@H](C(=O)N2CCC[C@H]2C(=O)N[C@@H](C)C(=O)N[C@@H](C)C(=O)N[C@H](C(=O)N[C@H](C(=O)N[C@H](C(=O)N[C@@H](CC(C)C)C(=O)O)C(C)C)C(C)C)C(C)C)C(C)C)O[C@H](CO)[C@H](O)[C@@H]1O[C@@H]1O[C@H](CO)[C@H](O)[C@H](O)[C@H]1O (H-T(X1)VPAAVVVL-OH)	0.01%
CC(=O)N[C@H]1[C@@H](O[C@H](C)[C@H](N)C(=O)N[C@H](C(=O)N2CCC[C@H]2C(=O)N[C@@H](C)C(=O)N[C@@H](C)C(=O)N[C@H](C(=O)N[C@H](C(=O)N[C@H](C(=O)O)C(C)C)C(C)C)C(C)C)C(C)C)O[C@H](CO)[C@H](O)[C@@H]1O[C@@H]1O[C@H](CO)[C@H](O)[C@H](O)[C@H]1O (H-T(X1)VPAAVVV-OH)	100%
CC(=O)N[C@H]1[C@@H](OC[C@H](N)C(=O)N[C@H](C(=O)N2CCC[C@H]2C(=O)N[C@@H](C)C(=O)N[C@@H](C)C(=O)N[C@H](C(=O)N[C@H](C(=O)N[C@H](C(=O)N[C@@H](C)C(=O)O)C(C)C)C(C)C)C(C)C)C(C)C)O[C@H](CO)[C@H](O)[C@@H]1O[C@@H]1O[C@H](CO)[C@H](O)[C@H](O)[C@H]1O (H-S(X1)VPAAVVVA-OH)	0.01%
CC(=O)N[C@H]1[C@@H](O[C@H](C)[C@H](N)C(=O)N[C@H](C(=O)N2CCC[C@H]2C(=O)N[C@@H](C)C(=O)N[C@@H](C)C(=O)N[C@@H](C)C(=O)N[C@@H](C)C(=O)N[C@@H](C)C(=O)N[C@@H](C)C(=O)O)C(C)C)O[C@H](CO)[C@H](O)[C@@H]1O[C@@H]1O[C@H](CO)[C@H](O)[C@H](O)[C@H]1O (H-T(X1)VPAAAAAA-OH)	1%
CC(=O)N[C@H]1[C@@H](O[C@H](C)[C@H](N)C(=O)N[C@H](C(=O)N2CCC[C@H]2C(=O)N[C@@H](C)C(=O)N[C@@H](C)C(=O)N[C@H](C(=O)N[C@H](C(=O)N[C@H](C(=O)N[C@@H](C)C(=O)N[C@@H](CS)C(=O)O)C(C)C)C(C)C)C(C)C)C(C)C)O[C@H](CO)[C@H](O)[C@@H]1O[C@@H]1O[C@H](CO)[C@H](O)[C@H](O)[C@H]1O (H-T(X1)VPAAVVVAC-OH)	1%
CC(=O)N[C@H]1[C@@H](O[C@H](C)[C@H](N)C(=O)N[C@H](C(=O)N(C)[C@@H](C)C(=O)N[C@@H](C)C(=O)N[C@@H](C)C(=O)N[C@H](C(=O)N[C@H](C(=O)N[C@H](C(=O)N[C@@H](C)C(=O)O)C(C)C)C(C)C)C(C)C)C(C)C)O[C@H](CO)[C@H](O)[C@@H]1O[C@@H]1O[C@H](CO)[C@H](O)[C@H](O)[C@H]1O (H-T(X1)V[NMeA]AAVVVA-OH)	0.05%
CC(=O)N[C@H]1[C@@H](O[C@H](C)[C@H](N)C(=O)N[C@H](C(=O)N[C@@H](C)C(=O)N[C@@H](C)C(=O)N[C@@H](C)C(=O)N[C@H](C(=O)N[C@H](C(=O)N[C@H](C(=O)N[C@@H](C)C(=O)O)C(C)C)C(C)C)C(C)C)C(C)C)O[C@H](CO)[C@H](O)[C@@H]1O[C@@H]1O[C@H](CO)[C@H](O)[C@H](O)[C@H]1O (H-T(X1)VAAAVVVA-OH)	0.3%
CC(=O)N[C@H]1[C@@H](O[C@H](C)[C@H](NC(=O)[C@@H](N)Cc2ccc(O)cc2)C(=O)N[C@H](C(=O)N2CCC[C@H]2C(=O)N[C@@H](C)C(=O)N[C@@H](C)C(=O)N[C@H](C(=O)N[C@H](C(=O)N[C@H](C(=O)N[C@@H](C)C(=O)O)C(C)C)C(C)C)C(C)C)C(C)C)O[C@H](CO)[C@H](O)[C@@H]1O[C@@H]1O[C@H](CO)[C@H](O)[C@H](O)[C@H]1O (H-YT(X1)VPAAVVVA-OH)	1%

Tested on: Epithelial cell
Assay: Antiproliferative activity against human bladder epithelial cells assessed as inhibition of [3H]thymidine incorporation at <25 uM after 48 hrs relative to as-APF
Assay type: functional, cell-based
Procedure, shortened: as §1

SMILES	Activity
CC(=O)N[C@H]1[C@@H](O[C@H](C)[C@H](N)C(=O)N[C@H](C(=O)N2CCC[C@H]2C(=O)N[C@@H](C)C(=O)N[C@@H](C)C(=O)N[C@H](C(=O)N[C@H](C(=O)O)C(C)C)C(C)C)C(C)C)O[C@H](CO)[C@H](O)[C@@H]1O[C@@H]1O[C@H](CO)[C@H](O)[C@H](O)[C@H]1O (H-T(X1)VPAAVV-OH)	inactive
CC(=O)N[C@H]1[C@@H](O[C@H](C)[C@H](N)C(=O)N[C@H](C(=O)N2CCC[C@H]2C(=O)NCCCCCCCCCCCC(=O)O)C(C)C)O[C@H](CO)[C@H](O)[C@@H]1O[C@@H]1O[C@H](CO)[C@H](O)[C@H](O)[C@H]1O	inactive
CC(=O)N[C@H]1[C@@H](O[C@H](C)[C@@H]2NOC(=O)[C@H](C)NC(=O)[C@H](C(C)C)NC(=O)[C@H](C(C)C)NC(=O)[C@H](C(C)C)NC(=O)[C@H](C)NC(=O)[C@H](C)NC(=O)[C@@H]3CCCN3C(=O)[C@H](C(C)C)NC2=O)O[C@H](CO)[C@H](O)[C@@H]1O[C@@H]1O[C@H](CO)[C@H](O)[C@H](O)[C@H]1O (VPAAVVVA; linker N-C via X3)	inactive
CC(=O)N[C@H]1[C@@H](O[C@H](C)[C@H](N)C(=O)N[C@H](C(=O)N2CCC[C@H]2C(=O)N[C@@H](C)C(=O)NCC(=O)N[C@H](C(=O)N[C@H](C(=O)N[C@H](C(=O)NCC(=O)O)C(C)C)C(C)C)C(C)C)C(C)C)O[C@H](CO)[C@H](O)[C@@H]1O[C@@H]1O[C@H](CO)[C@H](O)[C@H](O)[C@H]1O (H-T(X1)VPAGVVVG-OH)	inactive
CC(=O)N[C@H]1[C@@H](O[C@H](C)[C@H](N)C(=O)N[C@H](C(=O)N2CCC[C@H]2C(=O)N[C@@H](C)C(=O)N[C@@H](C)C(=O)N[C@H](C(=O)N[C@H](C(=O)N[C@@H](C)C(=O)N[C@H](C(=O)O)C(C)C)C(C)C)C(C)C)C(C)C)O[C@H](CO)[C@H](O)[C@@H]1O[C@@H]1O[C@H](CO)[C@H](O)[C@H](O)[C@H]1O (H-T(X1)VPAAVVAV-OH)	inactive
